Experimental data published in paper PMC12324215 (bioRxiv, 2025).

Tests used:
[1] = test system: T. brucei brucei 449 (strain: Lister 427, bloodstream form); assay: Trypanosome cell survival assay; format: cell-based; details: Trypanosoma brucei, 24 h, read-out: EC50 (24 h)
Tpx WT/inhibitor complex = molecular target: T1, Tpx WT/inhibitor complex (Trypanosoma brucei brucei, UniProt O77404); assay: SEC-MALS of Tpx/inhibitor complexes; format: binding, T. brucei; details: SEC-MALS at 100 μM protein concentration
T1 sequence (O77404 with tags, fused parts or gaps): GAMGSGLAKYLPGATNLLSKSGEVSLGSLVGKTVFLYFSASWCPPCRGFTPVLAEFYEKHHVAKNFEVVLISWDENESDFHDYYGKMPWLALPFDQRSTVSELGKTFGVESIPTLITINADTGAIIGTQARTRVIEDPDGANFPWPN
In short: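 Covalent complexes were formed as for ITC (TCEP-reduced Tpx, 3-fold excess inhibitor, 30 min, 25 °C) and SEC-purified. 100 µM complex was run on Superdex 75 10/300 in 25 mM NaPi pH 7.5, 150 mM NaCl at 0.5 ml/min, room temperature. Molar mass came from multi-angle light scattering plus refractive index detection, using a Zimm model.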

oligomeric state of Tpx/inhibitor complex (Tpx WT/inhibitor complex)	Compound	EC50 [1] [nM]
remained monomeric	O=c1[nH]c(CCl)nc2scc(-c3ccc(C(F)(F)F)cc3)c12 [CtFT, 2-(Chloromethyl)-5-(4-(trifluoromethyl)phenyl)thieno[2,3-d]pyrimidin-4(3H)-one]	2200 ± 600
	O=c1[nH]c(CCl)nc2scc(-c3ccccc3)c12 [CPT, 2-(Chloromethyl)-5-phenylthieno[2,3-d]pyrimidin-4(3H)-one]	600 ± 300
